Source: paper PMC4872389 (The American journal of Chinese medicine, 2016)

How the values were obtained:
[1] = Plasma, tissue and urine pyranocoumarins after repeated i.p. AGN; format: in vivo, CD-1 mice; conditions: 3 h after last i.p. injection of AGN
Outline: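 CD-1 mice, 8–10 weeks old, 6 per sex per group, were kept on AIN-93M diet. They received i.p. vehicle or AGN extract at 100, 200 or 300 mg/kg in 0.3 mL, six days/week for 4 weeks, with dose adjusted weekly to body weight. Blood and organs were taken 3 h after the last injection. Extracts were made with ethyl acetate and analyzed by HPLC-UV; n=4~6 per dose group.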

[2] = Plasma and tissue D, DA, DOH after sub-chronic dietary AGN exposure; format: in vivo, male C57BL/6J mice; conditions: for concentration at 6 weeks: male, C57BL/6J, mouse, oral; for Terminal-bleed plasma level by HPLC-UV: 0.5% and 1% AGN diet, 6 weeks, all but one mouse
Outline: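 Male C57BL/6J mice, 6 weeks old, 10 per group, were fed AIN-93M diet containing 0.5% or 1% (w/w) AGN extract ad libitum for 6 weeks. Terminal plasma was taken by cardiac puncture (heparin) under anesthesia, 1–4 pm. Tissues were homogenized in 4 volumes of water. Samples were extracted with ethyl acetate and analyzed by HPLC-UV, with D and DA quantitated together. Values are mean ± SE, n=5.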

[3] = Plasma and tissue D, DA, DOH after a single gavage dose of D/DA; format: in vivo, male C57BL/6 mice
Outline: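 Male C57BL/6 mice, 6–7 weeks old, 5 per group, got one gastric gavage of 3 mg D/DA (1.8 mg D + 1.2 mg DA) in 0.3 mL of 10% ethanol/20% PEG400/3.3% Tween80/66.7% USP 5% dextrose. Plasma (cardiac puncture, heparin) and tissues were collected at time points over 24 h. Water homogenates (ice bath) were extracted with ethyl acetate. Analysis was HPLC-UV, except prostate by UHPLC-MS/MS.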

cytochrome p450 (Cyp) = conditions: orally administered general Cyp inhibitor; ref Zhang et al., 2015b; cited from earlier work
[4] = rat, in vivo; cited from earlier work
[5] = adipose, single gavage 3 mg D/DA
[6] = kidney, single gavage 3 mg D/DA
[7] = male, C57BL/6, mouse, plasma, po, 3 mg
[8] = prostate, single gavage 3 mg D/DA

SMILES	Content in liver, lung, kidney and brain relative to plasma [1]	concentration at 6 weeks ([2]; brain) [µM]	concentration at 6 weeks ([2]; kidney) [µM]	concentration at 6 weeks ([2]; liver) [µM]	concentration at 6 weeks ([2]; lung) [µM]	concentration at 6 weeks ([2]; plasma, 0.5 % AGN in diet) [µM]	concentration at 6 weeks ([2]; plasma, 1 % AGN in diet) [µM]	concentration at 6 weeks ([2]; prostate) [µM]	Cmax [3, 5] [µmol/kg]	Cmax ([3]; brain, single gavage 3 mg D/DA) [µmol/kg]	Cmax [3, 6] [µmol/kg]	Cmax ([3]; liver, single gavage 3 mg D/DA) [µmol/kg]	Cmax ([3]; lung, single gavage 3 mg D/DA) [µmol/kg]	Cmax [3, 7] [µM]	Tmax ([3]; male, C57BL/6, mouse, po, 3 mg) [h]	Cmax [3, 8] [µmol/kg]	Increase of prostate retention on blocking Cyp activities (cytochrome p450 (Cyp))	Terminal-bleed plasma level by HPLC-UV [2]	Reported safe dose [4] [mg D/kg]
CC1(C)Oc2cc3oc(=O)ccc3cc2C[C@@H]1O [DOH, decursinol]	lower than its plasma level	2.97	14.4	41.1	3.33	0.99 ± 0.11	2.44 ± 0.52	12.8	28.5	23.3	50.4	47.8	31.6	39.8	1	46.4			
C/C=C(/C)C(=O)O[C@H]1Cc2cc3ccc(=O)oc3cc2OC1(C)C [DA, decursinol angelate]									7.26	1.78	5.51	2.95	3.13	0.76	1	14.80	2 orders of magnitude	below limit of detection	
CC(C)=CC(=O)O[C@H]1Cc2cc3ccc(=O)oc3cc2OC1(C)C [D, decursin]									1.75	1.00	0.42	0.38	0	0.38	1	4.90	2 orders of magnitude	below limit of detection	250
